{"source": "paper PMC10213863", "about": "(Cell Reports Medicine, 2023)", "key": {"[1]": {"molecular_target": "T1, TLR8 (Homo sapiens, UniProt Q9NR97)", "T1 sequence (Q9NR97 27-1041)": "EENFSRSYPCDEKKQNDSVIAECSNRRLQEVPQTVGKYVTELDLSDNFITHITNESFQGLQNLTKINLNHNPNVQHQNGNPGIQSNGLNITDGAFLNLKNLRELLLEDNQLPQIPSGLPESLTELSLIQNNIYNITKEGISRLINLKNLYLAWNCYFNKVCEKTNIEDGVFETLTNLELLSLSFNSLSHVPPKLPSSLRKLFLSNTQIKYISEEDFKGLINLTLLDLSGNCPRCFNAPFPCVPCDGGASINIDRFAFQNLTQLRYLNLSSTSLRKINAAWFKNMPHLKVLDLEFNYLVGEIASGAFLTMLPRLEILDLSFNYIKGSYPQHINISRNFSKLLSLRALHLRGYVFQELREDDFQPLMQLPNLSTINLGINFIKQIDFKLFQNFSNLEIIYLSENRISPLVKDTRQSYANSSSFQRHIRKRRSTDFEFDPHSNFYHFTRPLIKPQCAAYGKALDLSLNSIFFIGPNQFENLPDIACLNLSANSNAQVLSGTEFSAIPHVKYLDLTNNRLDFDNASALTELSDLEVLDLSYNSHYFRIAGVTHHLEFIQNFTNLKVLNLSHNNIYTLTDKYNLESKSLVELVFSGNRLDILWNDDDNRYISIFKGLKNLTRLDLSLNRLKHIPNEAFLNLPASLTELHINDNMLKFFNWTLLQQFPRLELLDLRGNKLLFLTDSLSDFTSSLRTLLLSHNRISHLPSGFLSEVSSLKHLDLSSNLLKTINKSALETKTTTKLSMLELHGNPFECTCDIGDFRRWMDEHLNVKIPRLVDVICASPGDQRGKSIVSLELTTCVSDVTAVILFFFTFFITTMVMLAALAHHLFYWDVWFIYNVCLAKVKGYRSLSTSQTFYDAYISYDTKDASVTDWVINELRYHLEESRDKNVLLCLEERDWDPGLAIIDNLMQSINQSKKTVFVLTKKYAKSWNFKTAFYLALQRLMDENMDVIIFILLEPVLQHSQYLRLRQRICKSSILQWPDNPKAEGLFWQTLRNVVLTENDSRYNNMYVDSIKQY", "experiment": "Human neutrophil ROS production, TL8-506 stimulation", "format": "cell-based", "procedure,_shortened": "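Cells were pre-treated 30 min with increasing concentrations of test compound or 0.1% v/v DMSO. They were then stimulated 30 min at 37°C, 5% CO2 with TL8-506 or PMA (50 ng/mL). ROS was detected with 2 μM dihydrorhodamine for 15 min at 37°C and read by flow cytometry. Signals were normalized to vehicle; viability was checked by CellTiter-Glo.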"}, "[2]": {"molecular_target": "T2, TLR7 (Mus musculus, UniProt P58681)", "T2 sequence (P58681 27-1050)": "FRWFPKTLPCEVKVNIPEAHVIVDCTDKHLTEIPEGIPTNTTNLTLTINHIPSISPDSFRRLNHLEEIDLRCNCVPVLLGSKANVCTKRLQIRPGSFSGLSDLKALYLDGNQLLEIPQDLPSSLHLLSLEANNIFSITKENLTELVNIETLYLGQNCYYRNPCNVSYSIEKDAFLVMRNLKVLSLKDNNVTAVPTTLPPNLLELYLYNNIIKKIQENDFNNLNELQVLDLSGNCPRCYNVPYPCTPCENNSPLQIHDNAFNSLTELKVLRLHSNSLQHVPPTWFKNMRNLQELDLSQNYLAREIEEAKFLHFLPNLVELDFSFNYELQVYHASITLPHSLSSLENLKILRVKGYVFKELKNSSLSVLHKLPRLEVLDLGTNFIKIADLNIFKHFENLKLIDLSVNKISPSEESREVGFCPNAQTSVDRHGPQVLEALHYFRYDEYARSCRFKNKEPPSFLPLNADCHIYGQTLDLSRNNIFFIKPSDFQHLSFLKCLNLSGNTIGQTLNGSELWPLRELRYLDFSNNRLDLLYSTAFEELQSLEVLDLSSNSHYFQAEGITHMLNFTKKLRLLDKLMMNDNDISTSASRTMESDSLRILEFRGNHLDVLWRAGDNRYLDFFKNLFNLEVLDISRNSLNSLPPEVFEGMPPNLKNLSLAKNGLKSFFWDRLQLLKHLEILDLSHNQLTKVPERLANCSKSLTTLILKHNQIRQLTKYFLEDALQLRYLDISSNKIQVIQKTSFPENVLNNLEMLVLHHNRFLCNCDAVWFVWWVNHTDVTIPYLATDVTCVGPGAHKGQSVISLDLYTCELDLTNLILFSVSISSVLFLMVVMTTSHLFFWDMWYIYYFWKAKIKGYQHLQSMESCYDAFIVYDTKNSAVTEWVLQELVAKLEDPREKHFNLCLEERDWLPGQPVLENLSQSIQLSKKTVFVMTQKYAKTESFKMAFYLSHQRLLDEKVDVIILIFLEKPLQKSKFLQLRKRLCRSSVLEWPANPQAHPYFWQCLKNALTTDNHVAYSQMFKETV", "experiment": "Acute cytokine release in vivo assay, TLR7 agonist", "conditions": "129/Sv mice; single p.o. dose 1.5 or 15 mg/kg", "procedure,_shortened": "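129/Sv mice (5 per group) got test compound orally in 0.5% methylcellulose/0.5% Tween-80, or vehicle alone. At 1 h they were injected i.v. with the TLR agonist (line 1: 20 μg R0006; line 2: CpG1585), each pre-complexed with 140 μg DOTAP in HBSS. At 3 h, EDTA blood was taken. Plasma IFN-α (both lines) and TNF were measured by ELISA, single technical replicate per mouse. Serum drug levels were measured by LC-MS/MS.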"}, "[3]": {"molecular_target": "TLR9 (Mus musculus, UniProt Q9EQU3)", "sequence (Q9EQU3 26-1032)": "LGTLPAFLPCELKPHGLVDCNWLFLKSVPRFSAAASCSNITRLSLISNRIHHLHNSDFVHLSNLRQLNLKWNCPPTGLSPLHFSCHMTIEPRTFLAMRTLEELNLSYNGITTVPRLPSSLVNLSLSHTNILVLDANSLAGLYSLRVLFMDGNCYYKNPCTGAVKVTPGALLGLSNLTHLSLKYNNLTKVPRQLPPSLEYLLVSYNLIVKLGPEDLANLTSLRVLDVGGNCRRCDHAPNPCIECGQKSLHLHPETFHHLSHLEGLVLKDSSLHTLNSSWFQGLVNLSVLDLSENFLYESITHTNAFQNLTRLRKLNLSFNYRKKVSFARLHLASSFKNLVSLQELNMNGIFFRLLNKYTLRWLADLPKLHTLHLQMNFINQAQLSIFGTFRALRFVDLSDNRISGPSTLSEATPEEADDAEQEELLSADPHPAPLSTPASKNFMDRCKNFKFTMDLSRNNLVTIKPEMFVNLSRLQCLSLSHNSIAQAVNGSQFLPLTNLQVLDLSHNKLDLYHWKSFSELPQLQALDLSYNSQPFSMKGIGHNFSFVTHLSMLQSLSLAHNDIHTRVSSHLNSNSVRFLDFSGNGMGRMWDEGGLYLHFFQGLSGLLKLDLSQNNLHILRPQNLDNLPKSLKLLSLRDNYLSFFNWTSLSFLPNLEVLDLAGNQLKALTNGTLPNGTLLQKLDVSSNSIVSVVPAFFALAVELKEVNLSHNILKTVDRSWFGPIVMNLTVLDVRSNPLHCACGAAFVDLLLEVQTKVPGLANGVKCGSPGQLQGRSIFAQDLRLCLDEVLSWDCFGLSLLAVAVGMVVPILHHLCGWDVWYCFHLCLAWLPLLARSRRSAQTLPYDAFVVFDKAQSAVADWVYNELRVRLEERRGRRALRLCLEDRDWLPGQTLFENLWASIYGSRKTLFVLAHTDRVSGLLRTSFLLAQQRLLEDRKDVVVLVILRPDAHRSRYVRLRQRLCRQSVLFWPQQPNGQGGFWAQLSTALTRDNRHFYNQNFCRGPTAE", "experiment": "Murine whole blood assay, ODN-IFN-α", "format": "cell-based", "procedure,_shortened": "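Fresh human blood or 129/Sv mouse blood was taken into citrate and diluted 1:1 with RPMI1640. It was pre-incubated 30 min at 37°C, 5% CO2 with increasing concentrations of test compound or 0.25% v/v DMSO (final). Blood was then stimulated with TLR agonists at doses from earlier work, or with R848 (3 μM), and cytokines were quantified. Viability was checked by ATPlite luminescence.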"}, "[4]": {"tested_on": "B cell receptor", "experiment": "B cell receptor-mediated activation in human blood", "format": "cell-based", "conditions": "up to 16 μM; n = 2, data not shown", "procedure,_shortened": "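Heparinized human blood was given a 3-fold serial dilution of test compound, top 16 μM, for 1.5 h at 37°C. B cells were then activated with 50 μg/mL anti-human IgM for 20 min at 37°C. Samples were lysed/fixed and permeabilized, then stained for pAkt([…]) and CD20. Readout was by flow cytometry.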"}}}
{"smiles": "Cc1cc(N2CCc3c(c(C)nn3CC34CCC(NC(=O)[C@@H]5COCCN5)(CC3)CC4)C2)c2cnn(C)c2n1", "note": "[MHV370, (S)-N-(4-((5-(1,6-dimethyl-1H-pyrazolo[3,4-b]pyridin-4-yl)-3-methyl-4,5,6,7-tetrahydro-1H-pyrazolo[4,3-c]pyridin-1-yl)methyl)bicyclo[2.2.2]octan-1-yl)morpholine-3-carboxamide]", "values": [{"measurement": "IC50", "setting": "[1]", "value": "5.2 ± 1.5", "unit": "nM"}, {"measurement": "TLR7-dependent IFN-α and TNF production in plasma", "setting": "[2]", "value": "efficiently inhibited"}, {"measurement": "IC50", "setting": "[3]", "value": "> 10000", "unit": "nM"}, {"measurement": "functional inhibition of TLR9", "setting": "[3]; mouse blood, up to 10 μM", "value": "did not show functional inhibition"}, {"measurement": "activation of B cell responses via the B cell receptor", "setting": "[4]", "value": "unaffected"}]}
